From paper PMC4094378 (European journal of medicinal chemistry, 2014)
Entries after “also recorded” stand apart in the source; their conditions may differ.

Assays:
[1] = system: HeLa (cervical) cancer cells; settings: read-out: IC50 HeLa (literature); ref [18],[19]; cited from earlier work
[2] = system: U-937 (lymphoma) cells; settings: read-out: IC50 U-937; ref [18],[19]; cited from earlier work
[3] = system: panel of seven human cancer cell lines; assay: Antiproliferative activity across the panel of seven cancer cell lines; type: cell-based; settings: for IC50: Homo sapiens, read-out: IC50 range over the panel of cancer cell lines
Method in brief: (§1)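 Jurkat, CEM and SEM cells were grown in RPMI-1640, and HeLa, MCF-7, HT-29 and LoVo in DMEM, each with 10% FBS and penicillin/streptomycin. Wells got 8 × 10^3 cells and were preincubated 18 h at 37 °C in 5% CO2. Test compound from a 10 mM DMSO stock was diluted in medium (final DMSO ≤0.25%) and applied for 72 h. Read-out was MTT. IC50 is the concentration giving 50% inhibition of proliferation, from dose–response curves of ≥3 independent experiments, mean ± SE.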

[4] = system: Bovine brain tubulin; assay: In vitro inhibition of tubulin polymerization; type: biochemical; settings: 10 μM purified tubulin, glutamate buffer, 30 °C
Method in brief: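 Tubulin was purified from bovine brain. Varying test-compound concentrations were preincubated with the tubulin at 30 °C, then cooled to 0 °C. GTP was added, the mixtures were moved to 0 °C cuvettes in a recording spectrophotometer and warmed to 30 °C, and assembly was followed turbidimetrically.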

[5] = system: Jurkat cells; assay: Cell growth inhibitory activity; type: cell-based, human; settings: additional meta-methoxy
Method in brief: as §1

[6] = system: LoVo cells; assay: Cell growth inhibitory activity; type: cell-based, human; settings: additional meta-methoxy
Method in brief: as §1

[7] = system: microtubule network in HeLa cells; assay: Immunofluorescence analysis of microtubule network; type: cell-based, human; settings: 2.5 or 5.0 μM, 24 h, anti-β-tubulin staining
Method in brief: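 Untreated HeLa cells served as the control. After 24 h exposure, cells were fixed in cold 4% formaldehyde for 15 min. Staining used mouse monoclonal anti-β-tubulin (1:1000), then an Alexa-conjugated secondary antibody (1:2000), with DAPI (1:10,000) counterstain for nuclei. Cells were imaged by confocal microscopy at 20×.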

[8] = system: Bcl-2, Bax, Bak, Mcl-1 and Bid in HeLa cells; assay: Western blot of Bcl-2 family proteins; type: cell-based, human; settings: for Mcl-1 expression: 2.5 μM, especially at 48 h; for Bid expression: evident after 24 h at the lowest concentration used
Method in brief: (§2)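 HeLa cultures were sampled at the indicated times and concentrations, washed twice in 0 °C PBS and lysed 30 min at 0 °C. Lysates were clarified at 15 000 × g (4 °C, 10 min) and protein was measured by BCA. Aliquots of 20 µg were run on 7.5–15% gradient SDS-PAGE and blotted to PVDF. Membranes were blocked at 4 °C, probed 2 h at room temperature with primary antibody, then 60 min with peroxidase-labelled secondary, and developed by ECL. Membranes were reprobed for β-actin as the loading control.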

[9] = system: HeLa cells; assay: Cell viability with or without pan-caspase inhibitor z-VAD.fmk; type: cell-based, human; settings: compound 2.5 μM, z-VAD.fmk 100 μM, 48 h
Method in brief: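 HeLa cells were exposed for 48 h to test compound with or without the pan-caspase inhibitor, and viability was recorded as a percentage. Data are means ± SEM of three independent experiments. Significance against compound-alone treatment was tested by Student's t-test. Final DMSO was ≤0.25%.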

[10] = system: HeLa cells; assay: Annexin-V/PI apoptosis assay; type: cell-based, human; settings: 24 h, further increased after 48 h
[11] = system: HeLa cells; assay: Flow cytometric analysis of cell cycle distribution; type: cell-based, human; settings: 24 h; for effect on cell cycle progression: PI, concentration-dependent, reduction in S phase cells
Method in brief: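 HeLa cells in exponential growth (2.5 × 10^5) were treated with a range of test-compound concentrations. Cells were collected, fixed in ice-cold 70% ethanol, and lysed in buffer containing RNase A and 0.1% Triton X-100. They were stained with propidium iodide for flow-cytometric DNA content, and the DNA histograms were analysed to give the percentage of cells in each phase.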

[12] = system: HeLa cells; assay: Cell viability; type: cell-based, human; settings: 2.5 μM, 48 h; BHA 10 μM, TOC 100 μM, NAC 100 μM, GSH 1 mM, DTT 1 mM
[13] = system: HeLa cells; assay: Intracellular GSH content; type: cell-based, human; settings: 24 h, concentration-dependent; counteracted by NAC 100 μM
[14] = system: γH2A.X in HeLa cells; assay: Western blot of γH2A.X; type: cell-based, human; settings: 24 or 48 h treatment
Method in brief: as §2

[15] = system: PBMC not stimulated with PHA; assay: Cytotoxicity in resting PBMC; type: cell-based, human; settings: resting PBMC vs lymphoblastic cell lines
Method in brief: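 PBMC from healthy donors were isolated on a Lymphoprep gradient, washed, and held overnight at 1.0 × 10^6 cells/mL in RPMI-1640 with 10% FBS. Non-adherent cells were resuspended at 5 × 10^5 cells/mL without PHA, given a range of test-compound concentrations for 72 h, and read by MTT. Values are mean ± SEM of three separate experiments.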

[16] = system: HeLa cells; assay: ROS production by flow cytometry; type: cell-based, human
[17] = system: HeLa cells; assay: Mitochondrial membrane potential; type: cell-based, human; settings: JC-1, time course
[18] = system: murine leukemia L1210 cells; settings: read-out: IC50 L1210; ref [21]; cited from earlier work

COc1cccc(/C=C/C(=O)Nc2cc(OC)c(OC)c(OC)c2)c1 [1a]
IC50 [1]: 11300 nM
IC50 [2]: 3000 nM

COc1cc(NC(=O)/C=C/c2cccc(OCc3ccccc3)c2)cc(OC)c1OC [1b, reference compound]
IC50 [3]: 2200 to 21700 nM
fold more potent than 1a ([3]; across seven cell lines): 1.5- to 12 fold
IC50 [2]: 1800 nM

C=C(Br)C(=O)Nc1cccc(/C=C/C(=O)Nc2ccccc2)c1 [4a, N-{3-[(1E)-3-anilino-3-oxoprop-1-en-1-yl]phenyl}-2-bromoacrylamide]
IC50 [3]: 190 to 27300 nM

C=C(Br)C(=O)Nc1cccc(/C=C/C(=O)Nc2cccc3ccccc23)c1 [4b, 2-Bromo-N-(3-{(1E)-3-oxo-3-[(naphthalen-1-yl)amino]prop-1-en-1-yl}phenyl)-acrylamide]
IC50 [3]: 680 to 6500 nM

C=C(Br)C(=O)Nc1cccc(/C=C/C(=O)Nc2cccc(F)c2)c1 [4d, 2-Bromo-N-(3-{(1E)-3-oxo-3-[(3-fluorophenyl)amino]prop-1-en-1-yl}phenyl)-acrylamide]
fold enhancement of antiproliferative activity vs 4c ([3]; fluorine moved para to meta, six of seven cell lines, exception CEM): 4–15 fold

C=C(Br)C(=O)Nc1cccc(/C=C/C(=O)Nc2ccc(F)c(F)c2)c1 [4e, 2-Bromo-N-(3-{(1E)-3-oxo-3-[(3,4-difluorophenyl)amino]prop-1-en-1-yl}phenyl)-acrylamide]
fold increase of antiproliferative activity relative to 4c ([3]; additional meta-fluorine, all cancer cell lines): 4–1300 fold
Concentration up to which tubulin assembly was not inhibited [4]: > 20 µM

C=C(Br)C(=O)Nc1cccc(/C=C/C(=O)Nc2ccc(Cl)cc2)c1 [4f, 2-Bromo-N-(3-{(1E)-3-oxo-3-[(4-chlorophenyl)amino]prop-1-en-1-yl}phenyl)-acrylamide]
fold increase of antiproliferative activity, fluorine to chlorine ([3]; vs 4c): 2–30 fold

C=C(Br)C(=O)Nc1cccc(/C=C/C(=O)Nc2ccc(C)cc2)c1 [4g, 2-Bromo-N-(3-{(1E)-3-oxo-3-[(p-tolyl)amino]prop-1-en-1-yl}phenyl)-acrylamide]
fold increase in potency vs 4f ([3]; chlorine replaced by methyl): 2–10 fold

C=C(Br)C(=O)Nc1cccc(/C=C/C(=O)NCc2ccc(C)cc2)c1 [4h, 2-Bromo-N-(3-{(1E)-3-[(4-methylbenzyl)amino]-3-oxoprop-1-en-1-yl}phenyl)acrylamide]
fold reduced activity compared with 4g ([3]; cell lines other than HeLa, LoVo and MCF-7): 2 to 7 fold

C=C(Br)C(=O)Nc1cccc(/C=C/C(=O)Nc2ccc(OC)cc2)c1 [4i, 2-Bromo-N-(3-{(1E)-3-oxo-3-[(4-methoxyphenyl)amino]prop-1-en-1-yl}phenyl)-acrylamide]
fold increase in antiproliferative activity relative to 4a ([3]; para-methoxy): 7–15 fold
Concentration up to which tubulin assembly was not inhibited [4]: > 20 µM

C=C(Br)C(=O)Nc1cccc(/C=C/C(=O)Nc2ccc(OC)c(OC)c2)c1 [4m, 2-Bromo-N-(3-{(1E)-3-oxo-3-[(3,4-dimethoxyphenyl)amino]prop-1-en-1-yl}phenyl)-acrylamide]
fold increase in activity vs 4i, Jurkat [5]: 2 fold
fold increase in activity vs 4i, LoVo [6]: 3 fold
Concentration up to which tubulin assembly was not inhibited [4]: > 20 µM

C=C(Br)C(=O)Nc1cccc(/C=C/C(=O)Nc2cc(OC)c(OC)c(OC)c2)c1 [4o, 2-Bromo-N-(3-{(1E)-3-oxo-3-[(3,4,5-trimethoxyphenyl)amino]prop-1-en-1-yl}phenyl)-acrylamide]
IC50 [3]: 18 to 2300 nM
Concentration up to which tubulin assembly was not inhibited [4]: > 20 µM

C=C(Br)C(=O)Nc1cccc(/C=C/C(=O)Nc2ccc(N3CCOCC3)cc2)c1 [4p, 2-Bromo-N-(3-{(1E)-3-oxo-3-[(4-morpholinophenyl)amino]prop-1-en-1-yl}phenyl)-acrylamide]
fold enhancement of antiproliferative activity relative to 4a ([3]; morpholin-4-yl, six of seven cell lines, exception CEM): 8–100 fold
effect on microtubule network [7]: not substantially modified
Bak and Bax expression [8]: remained practically unchanged
Mcl-1 expression [8]: decreased
Bid expression [8]: nearly complete disappearance
cell viability with z-VAD.fmk [9]: significantly increased cell viability
annexin-V positive cells [10]: accumulation of annexin-V positive cells
effect on cell cycle progression [11]: significant G2/M arrest
cell viability in the presence of antioxidants [12]: only the thiol-containing scavengers (NAC, GSH and DTT) significantly increased cell viability
intracellular GSH content (CMFDA fluorescence) [13]: remarkable decrease; also recorded: substantially reduced CMFDA fluorescence
Concentration up to which tubulin assembly was not inhibited [4]: > 20 µM
γH2A.X expression [14]: induced this effect only after 48 h
fold lower toxicity in resting PBMC respect to Jurkat and CEM [15]: 10–100 fold

C=C(Br)C(=O)Nc1ccc(/C=C/C(=O)Nc2cc(OC)c(OC)c(OC)c2)cc1 [4r]
effect on microtubule network [7]: not substantially modified
Bak and Bax expression [8]: remained practically unchanged
Mcl-1 expression [8]: decreased
Bcl-2 expression ([8]; 24 and 48 h): decreased
Bid expression [8]: nearly complete disappearance
ROS production, H2DCFDA-positive cells ([16]; 1–6 h, concentration-dependent): early but modest increase
ROS production, HE fluorescence (superoxide anion) ([16]; data not shown): did not detect any increase
cell viability with z-VAD.fmk [9]: significantly increased cell viability
annexin-V positive cells [10]: accumulation of annexin-V positive cells
concentration at which rise in G2/M cells occurs (as low as) [11]: 2 µM
effect on cell cycle progression [11]: significant G2/M arrest
cell viability in the presence of antioxidants [12]: only the thiol-containing scavengers (NAC, GSH and DTT) significantly increased cell viability
mitochondrial depolarization, onset time [17]: ≥ 12 h
intracellular GSH content (CMFDA fluorescence) [13]: substantially reduced CMFDA fluorescence
Concentration up to which tubulin assembly was not inhibited [4]: > 20 µM
γH2A.X expression [14]: induced γH2A.X expression
fold lower toxicity in resting PBMC respect to Jurkat and CEM [15]: 10–100 fold

COc1cc(NC(=O)/C=C/c2cccc(N)c2)cc(OC)c1OC [7o, (E)-3-(3-aminophenyl)-N-(3,4,5-trimethoxyphenyl)acryl-amide]
IC50 [3]: 2810 to 63100 nM
fold less active than 4o ([3]; across seven cell lines): 30–700 fold

C=C(Br)C(=O)O [α-bromoacrylic acid]
IC50 [18]: > 120000 nM
